The values below come from ChEMBL document CHEMBL3046382, “Synthesis and insecticidal activities and SAR studies of novel benzoheterocyclic diacylhydrazine derivatives” (2009).

Molecules are shown by their SMILES. Converted amounts (≈) assume the structure as drawn.

Holding throughout (format): functional
The subject of assay [1] is Culicidae. In words: Toxicity against fourth-instar larvae of Culex pipiens pallens assessed as mortality at 0.5 mg/kg measured after 7 to 10 days. In outline:
(§1)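 For each concentration, 1 mL of dilution was added to 99 mL water and 20 fourth-instar larvae introduced. Percentage mortality assessed 7–10 days after treatment.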

The subject of assay [2] is Culicidae. Nature of the assay: Toxicity against fourth-instar larvae of Culex pipiens pallens assessed as mortality at 1 mg/kg measured after 7 to 10 days. In outline: as §1
For assay [3], the system named is Ostrinia nubilalis. In words: Stomach toxicity in Ostrinia nubilalis (European corn borer) in compound treated corn leaves assessed as mortality measured after 4 days by leaf-dip method. As to conditions: for LC50: Ostrinia nubilalis, 96 h. In outline:
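Corn leaf disks (about 5 cm) dipped 3–5 s in test solution, air-dried, and placed singly in 7 cm glass vessels. Each disk given 10 third-instar larvae. Acetone-treated leaves as control, four replicates. Percentage mortality at 4 days; LC50 and LC95 derived.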

For assay [4], the system named is Helicoverpa armigera. In words: Contact toxicity in Helicoverpa armigera assessed as mortality at 1000 mg/L by topical application measured after 4 days […]. In outline:
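Third-instar larvae; compounds in acetone at 1000 mg L⁻¹, 0.5 μL applied to the thoracic tergite by microapplicator. Larvae then returned to standard rearing conditions. Percentage mortality scored 4 days after treatment.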

Assay [5] concerns Helicoverpa armigera. Nature of the assay: Stomach toxicity in Helicoverpa armigera in compound treated corn leaves assessed as mortality at 1000 mg/L measured after 4 days by leaf-dip method. In outline:
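Corn leaves dipped in acetone solution at 1000 mg L⁻¹ and air-dried. Each treated disk placed singly in a 24-hole box and given 10 third-instar larvae. Percentage mortality scored after 4 days.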

For assay [6], the system named is Plutella xylostella. In words: Contact toxicity in fourth-instar Plutella xylostella (diamondback moth) larva assessed as mortality measured after 72 hr by insect-dip method. In outline:
(§2)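 Fourth-instar larvae immersed for 5 min in acetone solutions diluted with water, five concentrations. Larvae then held at 25 ± 1 °C under standard rearing. Usually 30 insects per dose, each treatment in triplicate, water-only control. Mortality read at 48 and 72 h and LC50 derived.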

The test system of assay [7] is Plutella xylostella. Nature of the assay: Contact toxicity in fourth-instar Plutella xylostella (diamondback moth) larva assessed as mortality measured after 48 hr by insect-dip method. In outline: as §2
Assay [8] has as its system Spodoptera exigua. In words: Contact toxicity in fourth-instar Spodoptera exigua assessed as mortality by topical application measured after 48 hr. The following applies: read-out: LD50 (the source's name). In outline: (§3)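 Topical application to fourth-instar larvae: 1.0 μL of acetone dilution at various concentrations placed on the thoracic tergite by automatic microapplicator. Larvae then returned to standard rearing. Acetone-only control, each treatment three times. Mortality calculated at 48 and 72 h and LC50 derived.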

The subject of assay [9] is Spodoptera exigua. In words: Contact toxicity in fourth-instar Spodoptera exigua assessed as mortality by topical application measured after 72 hr. As to conditions: read-out: LD50 (the source's name). In outline: as §3
For assay [10], the system named is Spodoptera exigua. Nature of the assay: Stomach toxicity in Spodoptera exigua in compound treated cabbage leaves assessed as mortality measured after 3 days by leaf-dip method. The following applies: 72 h. In outline:
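Cabbage leaf disks (5 cm × 3 cm) dipped 3 s in test solution, air-dried, and placed singly in 80 cm³ boxes. Each disk given five third-instar larvae. Water- and acetone-treated leaves as controls, each treatment three times. Percentage mortality read at 3 days.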

In assay [11] the test system is Culicidae. Nature of the assay: Toxicity against fourth-instar larvae of Culex pipiens pallens assessed as mortality at 2 mg/kg measured after 7 to 10 days. In outline: as §1
Assay [12] relates to Mythimna separata. In words: Stomach toxicity in fourth-instar Mythimna separata (Oriental armyworm) larvae in compound treated corn leaves assessed as mortality at 2.5 mg/kg measured after 4 days. The following applies: 96 h.
Assay [13] concerns Mythimna separata. In words: Stomach toxicity in fourth-instar Mythimna separata (Oriental armyworm) larvae in compound treated corn leaves assessed as mortality at 5 mg/kg measured after 4 days. The following applies: 96 h.
Assay [14] relates to Mythimna separata. Nature of the assay: Stomach toxicity in fourth-instar Mythimna separata (Oriental armyworm) larvae in compound treated corn leaves assessed as mortality at 10 mg/kg measured after 4 days. The following applies: 96 h.
The subject of assay [15] is Mythimna separata. In words: Stomach toxicity in fourth-instar Mythimna separata (Oriental armyworm) larvae in compound treated corn leaves assessed as mortality at 25 mg/kg measured after 4 days. The following applies: 96 h.
In assay [16] the test system is Mythimna separata. Nature of the assay: Stomach toxicity in fourth-instar Mythimna separata (Oriental armyworm) larvae in compound treated corn leaves assessed as mortality at 50 mg/kg measured after 4 days. As to conditions: 96 h.
Assay [17] relates to Mythimna separata. Nature of the assay: Stomach toxicity in fourth-instar Mythimna separata (Oriental armyworm) larvae in compound treated corn leaves assessed as mortality at 100 mg/kg measured after 4 days. The following applies: 96 h.
The subject of assay [18] is Mythimna separata. Nature of the assay: Stomach toxicity in fourth-instar Mythimna separata(Oriental armyworm) larvae in compound treated corn leaves assessed as mortality at 200 mg/kg measured after 4 days. The following applies: 96 h.

For `Cc1cc(C)cc(C(=O)N(NC(=O)c2ccc3c(c2C)CC(C)O3)C(C)(C)C)c1` (stereo unspecified), in [1], the mortality at 0.5 mg/kg amounted to 10%. For the same compound, the mortality at 1 mg/kg in assay [2] was 10%. The LC95 in assay [3] is 271.89 µg/mL (≈ 689 µM). Also, the LC50 in [3] was determined as 40.5 µg/mL (≈ 103 µM); in assay [6], 81.4 µg/mL (≈ 206 µM); in assay [7] it was 124 µg/mL (≈ 314 µM); in assay [8] it was 190 µg/mL (≈ 482 µM); in assay [9] it was 52.8 µg/mL (≈ 134 µM); in assay [10], 12.7 µg/mL (≈ 32.2 µM). In addition, the Activity is listed as 50% in [4] and 70% in assay [5]. Also, in [11], the mortality at 2 mg/kg was 80%. Moreover, the mortality at 2.5 mg/kg in [12] was 20%. In addition, the mortality at 5 mg/kg in assay [13] was determined as 80%. The mortality at 10 mg/kg in [14] was found to be 95%. Further, the mortality at 25 mg/kg in [15] is 100%. Besides, the mortality at 50 mg/kg in assay [16] stood at 100%. In [17], the mortality at 100 mg/kg came to 100%. Also, the mortality at 200 mg/kg in assay [18] turned out to be 100%.

Regarding `Cc1c(C(=O)NN(C(=O)c2cc(Cl)cc(Cl)c2)C(C)(C)C)ccc2c1CC(C)O2` (stereo unspecified), in assay [1], the mortality at 0.5 mg/kg came to 0%. The mortality at 1 mg/kg in [2] was found to be 50%. Also, the mortality at 2 mg/kg in assay [11] is 80%. For the same compound, in assay [12], the mortality at 2.5 mg/kg turned out to be 0%. The mortality at 5 mg/kg in assay [13] was 10%. Moreover, the mortality at 10 mg/kg in assay [14] came out at 90%. Besides, the mortality at 25 mg/kg in assay [15] came out at 90%. Moreover, in assay [16], the mortality at 50 mg/kg came to 100%. Further, the mortality at 100 mg/kg in assay [17] was 100%. Besides, the mortality at 200 mg/kg in [18] was determined as 100%.

For `Cc1cc(C)cc(C(=O)N(NC(=O)c2ccc3c(c2C)CCCO3)C(C)(C)C)c1` [CHROMAFENOZIDE], the mortality at 0.5 mg/kg in assay [1] is 10%. Further, the mortality at 1 mg/kg in assay [2] worked out at 80%. Also, the LC95 in assay [3] was 139.25 µg/mL (≈ 353 µM). For the same compound, the LC50 in assay [3] stood at 18.6 µg/mL (≈ 47.2 µM); in assay [6] it was 123 µg/mL (≈ 312 µM); in [7], 236 µg/mL (≈ 598 µM); in assay [8], 29.8 µg/mL (≈ 75.5 µM); in [9], 14.9 µg/mL (≈ 37.8 µM); in assay [10], 6.3 µg/mL (≈ 16 µM). Further, the Activity in [4] came out at 60%; in assay [5], 65%. Further, in assay [11], the mortality at 2 mg/kg turned out to be 100%. In addition, in assay [12], the mortality at 2.5 mg/kg was found to be 80%. Also, the mortality at 5 mg/kg in [13] was determined as 100%. In addition, the mortality at 10 mg/kg in assay [14] turned out to be 100%. Further, the mortality at 25 mg/kg in [15] was 100%. For the same compound, the mortality at 50 mg/kg in assay [16] is 100%. Also, in [17], the mortality at 100 mg/kg is 100%. In addition, in assay [18], the mortality at 200 mg/kg came out at 100%.

Take `Cc1cc(C)cc(C(=O)N(NC(=O)c2ccc3c(c2C)OC(C)C3)C(C)(C)C)c1` (stereo unspecified) [FUXIAN]: the mortality at 0.5 mg/kg in [1] is 50%. Besides, the mortality at 1 mg/kg in assay [2] came out at 100%. Moreover, in assay [3], the LC95 was 147.78 µg/mL (≈ 375 µM). The LC50 was determined as 25.6 µg/mL (≈ 64.8 µM) in assay [3]; 304 µg/mL (≈ 772 µM) in assay [6]; 372 µg/mL (≈ 943 µM) in assay [7]; 59.6 µg/mL (≈ 151 µM) in [8]; 12.6 µg/mL (≈ 31.9 µM) in assay [9]; 5 µg/mL (≈ 12.7 µM) in assay [10]. Moreover, the Activity in assay [4] and in [5] was 60% in each case. In [11], the mortality at 2 mg/kg came to 100%. Further, the mortality at 2.5 mg/kg in assay [12] is 95%. In [13], the mortality at 5 mg/kg came to 100%. For the same compound, the mortality at 10 mg/kg in assay [14] came to 100%. For the same compound, in assay [15], the mortality at 25 mg/kg is 100%. The mortality at 50 mg/kg in assay [16] came to 100%. The mortality at 100 mg/kg in assay [17] amounted to 100%. In assay [18], the mortality at 200 mg/kg was 100%.

On to `Cc1cc(C)cc(C(=O)N(NC(=O)c2ccc3c(c2Cl)CCCO3)C(C)(C)C)c1` [N'-TERT-BUTYL-N'-(3,5-DIMETHYLBENZOYL)-N-5-CHLORO-6-CHROMANECARBOHYDRAZIDE], for which the LC95 in assay [3] was 405.65 µg/mL (≈ 978 µM). Further, the LC50 in assay [3] stood at 55.6 µg/mL (≈ 134 µM); in assay [6], 70.8 µg/mL (≈ 171 µM); in [7], 113 µg/mL (≈ 273 µM); in assay [8], 17.3 µg/mL (≈ 41.7 µM); in [9] it was 11.7 µg/mL (≈ 28.2 µM); in assay [10], 5.5 µg/mL (≈ 13.3 µM). Besides, the Activity in assay [4] is 40%; in [5], 80%.

What is called mortality is the percentage killed.
